Assays:
Canis familiaris [1] = species: Canis familiaris; assay: Maximum rate of rise of the upstroke of transmembrane potential, in canine Purkinje Fibers at a concentration of 30 uM at 300 ms (simulating tachycardia); format: functional; conditions: Canis lupus familiaris, Purkinje fiber
Outline: (§1)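 Isolated canine Purkinje fiber bundles were driven by square-wave pulses 2.0 ms long at 2× threshold and equilibrated ≥1 h to steady state. Each concentration was superfused 45–60 min before recording, and action potentials were sampled at 4–6 sites per fiber in control and after drug, giving Vmax and APD to −60 mV.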

Canis familiaris [2] = assay: Atrial conduction time by the compound in open chest anesthetized dog, after iv administration at a dose of 10.0 mg/kg.; format: functional, Canis lupus familiaris, Cardiac atrium
Outline: (§2)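 Mongrel dogs anesthetized with sodium pentobarbital (30 mg/kg iv, then 5 mg/kg per h), chest opened, paced at BCL 300 ms. Atrial conduction time was taken as the interval between electrograms recorded at the proximal and distal sites of the atrial recording electrode array, before and after iv or intraduodenal dosing. Values are changes from control.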

Canis familiaris [3] = species: Canis familiaris; assay: Maximum rate of rise of the upstroke of transmembrane potential, in canine Purkinje Fibers at a concentration of 30 uM at 1000 ms (simulating normal heart rate); format: functional; conditions: Canis lupus familiaris, Purkinje fiber; outline: as §1
Canis familiaris [4] = assay: Ventricular conduction time by the compound in open chest anesthetized dog, after iv administration at a dose of 2.5 mg/kg.; format: functional, Canis lupus familiaris, Heart
Outline: (§3)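 Mongrel dogs were anesthetized with sodium pentobarbital (30 mg/kg iv, then 5 mg/kg per h), the chest opened, and the heart paced at BCL 300 ms. Compound was given iv or intraduodenally. Ventricular conduction time was taken as the interval between electrograms at the proximal and distal sites of the recording electrode array. 2-5 dogs per dose.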

Canis familiaris [5] = assay: Atrial effective refractory period by the compound in open chest anesthetized dog, after iv administration at a dose of 2.5 mg/kg.; format: functional, Canis lupus familiaris, Cardiac atrium
Outline: (§4)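 Open-chest mongrel dogs under sodium pentobarbital anesthesia (30 mg/kg iv plus 5 mg/kg per h), paced at basic cycle length 300 ms. Atrial effective refractory period was determined by electrical stimulation before and after iv or intraduodenal compound and reported as change from control.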

Canis familiaris [6] = assay: Ventricular effective refractory period by the compound in open chest anesthetized dog, after iv administration at a dose of 10.0 mg/kg.; format: functional, Canis lupus familiaris, Heart
Canis familiaris [7] = assay: Mean arterial pressure by the compound in open chest anesthetized dog, after iv administration at a dose of 5.0 mg/kg.; format: functional, Canis lupus familiaris, Artery; design: unit not given here
Outline: (§5)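 Hemodynamics (heart rate, mean arterial pressure) recorded in pentobarbital-anesthetized (30 mg/kg iv, 5 mg/kg per h maintenance) open-chest mongrel dogs during the refractoriness study at BCL 300 ms. Readings were taken before and after iv or intraduodenal compound and expressed as change from control.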

Canis familiaris [8] = assay: Atrial conduction time by the compound in open chest anesthetized dog, after iv administration at a dose of 5.0 mg/kg.; format: functional, Canis lupus familiaris, Cardiac atrium; design: unit not given here; outline: as §2
Canis familiaris [9] = assay: Heart beat by the compound in open chest anesthetized dog, after iv administration at a dose of 2.5 mg/kg.; format: functional, Canis lupus familiaris; outline: as §5
Canis familiaris [10] = species: Canis familiaris; assay: Maximum rate of rise of the upstroke of transmembrane potential, in canine Purkinje Fibers at a concentration of 300 uM at 1000 ms (simulating normal heart rate); format: functional; conditions: Canis lupus familiaris, Purkinje fiber; outline: as §1
Canis familiaris [11] = assay: Ventricular conduction time by the compound in open chest anesthetized dog, after iv administration at a dose of 10.0 mg/kg.; format: functional, Canis lupus familiaris, Heart; outline: as §3
Canis familiaris [12] = species: Canis familiaris; assay: Repolarization to reach -60mV, in canine Purkinje Fibers at a concentration of 300 uM at 300 ms (simulating tachycardia); format: functional, Canis lupus familiaris, Purkinje fiber
Outline: (§6)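 Purkinje fiber bundles were stimulated with square-wave current pulses of 2.0 ms at twice threshold and equilibrated for at least 1 h, or until action potential parameters were steady. Each concentration was superfused for 45-60 min to reach steady state. Action potentials were recorded at four to six sites per fiber, under control and after drug.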

Canis familiaris [13] = assay: Ventricular effective refractory period by the compound in open chest anesthetized dog, after iv administration at a dose of 5.0 mg/kg.; format: functional, Canis lupus familiaris, Heart; design: unit not given here
Canis familiaris [14] = assay: Heart beat by the compound in open chest anesthetized dog, after iv administration at a dose of 5.0 mg/kg.; format: functional, Canis lupus familiaris; design: unit not given here; outline: as §5
Canis familiaris [15] = assay: Mean arterial pressure by the compound in open chest anesthetized dog, after iv administration at a dose of 10.0 mg/kg.; format: functional, Canis lupus familiaris, Artery; outline: as §5
Canis familiaris [16] = assay: Atrial conduction time by the compound in open chest anesthetized dog, after iv administration at a dose of 2.5 mg/kg.; format: functional, Canis lupus familiaris, Cardiac atrium; outline: as §2
Canis familiaris [17] = species: Canis familiaris; assay: Repolarization to reach -60mV, in canine Purkinje Fibers at a concentration of 30 uM at 300 ms (simulating tachycardia); format: functional, Canis lupus familiaris, Purkinje fiber; outline: as §6
Canis familiaris [18] = assay: Atrial effective refractory period by the compound in open chest anesthetized dog, after iv administration at a dose of 5.0 mg/kg.; format: functional, Canis lupus familiaris, Cardiac atrium; design: unit not given here; outline: as §4
Canis familiaris [19] = assay: Ventricular effective refractory period by the compound in open chest anesthetized dog, after iv administration at a dose of 2.5 mg/kg.; format: functional, Canis lupus familiaris, Heart
Canis familiaris [20] = assay: Atrial effective refractory period by the compound in open chest anesthetized dog, after iv administration at a dose of 10.0 mg/kg.; format: functional, Canis lupus familiaris, Cardiac atrium; outline: as §4
Canis familiaris [21] = species: Canis familiaris; assay: repolarization to reach -60mV, in canine Purkinje Fibers at a concentration of 300 uM at 1000 ms (simulating normal heart rate); format: functional, Canis lupus familiaris, Purkinje fiber; outline: as §6
Canis familiaris [22] = species: Canis familiaris; assay: Maximum rate of rise of the upstroke of transmembrane potential, in canine Purkinje Fibers at a concentration of 300 uM at 300 ms (simulating tachycardia); format: functional; conditions: Canis lupus familiaris, Purkinje fiber; outline: as §1
Canis familiaris [23] = species: Canis familiaris; assay: repolarization to reach -60mV, in canine Purkinje Fibers at a concentration of 30 uM at 1000 ms (simulating normal heart rate); format: functional, Canis lupus familiaris, Purkinje fiber; outline: as §6
Canis familiaris [24] = assay: Ventricular conduction time by the compound in open chest anesthetized dog, after iv administration at a dose of 5.0 mg/kg.; format: functional, Canis lupus familiaris, Heart; design: unit not given here; outline: as §3
Canis familiaris [25] = assay: Mean arterial pressure by the compound in open chest anesthetized dog, after iv administration at a dose of 2.5 mg/kg.; format: functional, Canis lupus familiaris, Artery; outline: as §5
Canis familiaris [26] = assay: Heart beat by the compound in open chest anesthetized dog, after iv administration at a dose of 10.0 mg/kg.; format: functional, Canis lupus familiaris; outline: as §5
Canis familiaris [27] = species: Canis familiaris; assay: repolarization to reach -60mV, in canine Purkinje Fibers at a concentration of 1.0 uM at 1000 ms (simulating normal heart rate); format: functional, Canis lupus familiaris, Purkinje fiber; outline: as §6
Canis familiaris [28] = species: Canis familiaris; assay: Maximum rate of rise of the upstroke of transmembrane potential, in canine Purkinje Fibers at a concentration of 1.0 uM at 300 ms (simulating tachycardia); format: functional; design: unit not given here; conditions: Canis lupus familiaris, Purkinje fiber; outline: as §1
Canis familiaris [29] = species: Canis familiaris; assay: Repolarization to reach -60mV, in canine Purkinje Fibers at a concentration of 3.0 uM at 300 ms (simulating tachycardia); format: functional, Canis lupus familiaris, Purkinje fiber; outline: as §1
Canis familiaris [30] = assay: Ventricular effective refractory period by the compound in open chest anesthetized dog, after id administration at a dose of 10 mg/kg.; format: functional, Canis lupus familiaris, Heart; conditions: route intraduodenal
Canis familiaris [31] = species: Canis familiaris; assay: repolarization to reach -60mV, in canine Purkinje Fibers at a concentration of 0.3 uM at 1000 ms (simulating normal heart rate); format: functional, Canis lupus familiaris, Purkinje fiber; outline: as §6
Canis familiaris [32] = assay: Ventricular conduction time by the compound in open chest anesthetized dog, after id administration at a dose of 10 mg/kg.; format: functional, Canis lupus familiaris, Heart; conditions: route intraduodenal; outline: as §3
Canis familiaris [33] = assay: Atrial conduction time by the compound in open chest anesthetized dog, after id administration at a dose of 10 mg/kg.; format: functional, Canis lupus familiaris, Cardiac atrium; conditions: route intraduodenal; outline: as §2
Canis familiaris [34] = assay: Mean arterial pressure by the compound in open chest anesthetized dog, after id administration at a dose of 10 mg/kg.; format: functional, Canis lupus familiaris, Artery; conditions: route intraduodenal; outline: as §5
Canis familiaris [35] = assay: Heart beat by the compound in open chest anesthetized dog, after id administration at a dose of 10 mg/kg.; format: functional, Canis lupus familiaris; conditions: route intraduodenal; outline: as §5
Canis familiaris [36] = species: Canis familiaris; assay: Maximum rate of rise of the upstroke of transmembrane potential, in canine Purkinje Fibers at a concentration of 0.3 uM at 1000 ms (simulating normal heart rate); format: functional; design: unit not given here; conditions: Canis lupus familiaris, Purkinje fiber; outline: as §1
Canis familiaris [37] = species: Canis familiaris; assay: Maximum rate of rise of the upstroke of transmembrane potential, in canine Purkinje Fibers at a concentration of 3.0 uM at 1000 ms (simulating normal heart rate); format: functional; design: unit not given here; conditions: Canis lupus familiaris, Purkinje fiber; outline: as §1
Canis familiaris [38] = species: Canis familiaris; assay: repolarization to reach -60mV, in canine Purkinje Fibers at a concentration of 3.0 uM at 1000 ms (simulating normal heart rate); format: functional, Canis lupus familiaris, Purkinje fiber; outline: as §6
Canis familiaris [39] = species: Canis familiaris; assay: Maximum rate of rise of the upstroke of transmembrane potential, in canine Purkinje Fibers at a concentration of 1.0 uM at 1000 ms (simulating normal heart rate); format: functional; design: unit not given here; conditions: Canis lupus familiaris, Purkinje fiber; outline: as §1
Canis familiaris [40] = species: Canis familiaris; assay: Repolarization to reach -60mV, in canine Purkinje Fibers at a concentration of 0.3 uM at 300 ms (simulating tachycardia); format: functional, Canis lupus familiaris, Purkinje fiber; outline: as §1
Canis familiaris [41] = species: Canis familiaris; assay: Repolarization to reach -60mV, in canine Purkinje Fibers at a concentration of 1.0 uM at 300 ms (simulating tachycardia); format: functional, Canis lupus familiaris, Purkinje fiber; outline: as §1
Canis familiaris [42] = species: Canis familiaris; assay: Maximum rate of rise of the upstroke of transmembrane potential, in canine Purkinje Fibers at a concentration of 0.3 uM at 300 ms (simulating tachycardia); format: functional; design: unit not given here; conditions: Canis lupus familiaris, Purkinje fiber; outline: as §1
Canis familiaris [43] = species: Canis familiaris; assay: Maximum rate of rise of the upstroke of transmembrane potential, in canine Purkinje Fibers at a concentration of 3.0 uM at 300 ms (simulating tachycardia); format: functional; design: unit not given here; conditions: Canis lupus familiaris, Purkinje fiber; outline: as §1
Canis familiaris [44] = assay: Atrial effective refractory period by the compound in open chest anesthetized dog, after id administration at a dose of 10 mg/kg.; format: functional, Canis lupus familiaris, Cardiac atrium; conditions: route intraduodenal; outline: as §4

Compound: CC(C)NCC(O)c1ccc(NS(C)(=O)=O)cc1 (racemic) [SOTALOL]
- Vmax (Canis familiaris [1]): -12
- ACT (Canis familiaris [2]): -4
- Vmax (Canis familiaris [3]): 2
- VCT (Canis familiaris [4]): -1
- AERP (Canis familiaris [5]): 42
- VERP (Canis familiaris [6]): 30
- MBP (Canis familiaris [7]): -17
- ACT (Canis familiaris [8]): -7
- HR (Canis familiaris [9]): -27
- Vmax (Canis familiaris [10]): -10
- VCT (Canis familiaris [11]): -4
- APD (Canis familiaris [12]): 36%
- VERP (Canis familiaris [13]): 25
- HR (Canis familiaris [14]): -28
- MBP (Canis familiaris [15]): -29
- ACT (Canis familiaris [16]): -5
- APD (Canis familiaris [17]): 18%
- AERP (Canis familiaris [18]): 57
- VERP (Canis familiaris [19]): 19
- AERP (Canis familiaris [20]): 68
- APD (Canis familiaris [21]): 86%
- Vmax (Canis familiaris [22]): -20
- APD (Canis familiaris [23]): 56%
- VCT (Canis familiaris [24]): -1
- MBP (Canis familiaris [25]): -16
- HR (Canis familiaris [26]): -39

Compound: CN(Cc1ccc2ccccc2n1)CC(O)COc1ccc(NS(C)(=O)=O)cc1 (stereo not given)
- APD (Canis familiaris [27]): 43%
- Vmax (Canis familiaris [28]): 15
- APD (Canis familiaris [29]): 27%
- VERP (Canis familiaris [30]): 20
- APD (Canis familiaris [31]): 19%
- MBP (Canis familiaris [7]): -9
- VCT (Canis familiaris [32]): 1
- ACT (Canis familiaris [33]): -4
- MBP (Canis familiaris [34]): -5
- ACT (Canis familiaris [8]): -9
- HR (Canis familiaris [35]): -15
- Vmax (Canis familiaris [36]): -2
- Vmax (Canis familiaris [37]): -7
- APD (Canis familiaris [38]): 62%
- Vmax (Canis familiaris [39]): 6
- VERP (Canis familiaris [13]): 21
- HR (Canis familiaris [14]): -18
- APD (Canis familiaris [40]): 8%
- AERP (Canis familiaris [18]): 45
- APD (Canis familiaris [41]): 19%
- Vmax (Canis familiaris [42]): 5
- Vmax (Canis familiaris [43]): -9
- VCT (Canis familiaris [24]): -2
- AERP (Canis familiaris [44]): 31

— ChEMBL document CHEMBL1125789, “Synthesis and selective class III antiarrhythmic activity of novel N-heteroaralkyl-substituted 1-(aryloxy)-2-propanolamine and related propylamine derivatives” (J Med Chem, 1991)
